{"source": "ChEMBL document CHEMBL4364248", "about": "“Discovery of 1,2,4-oxadiazole-Containing hydroxamic acid derivatives as histone deacetylase inhibitors potential application in cancer therapy” (Eur J Med Chem, 2019)", "key": {"[1]": {"experiment": "Clearance in Sprague-Dawley rat at 5 mg/kg, iv measured upto 24 hrs by LC-MS/MS analysis", "assay_type": "ADME, organism-based", "conditions": "in vivo", "summary_of_the_method": "(§1)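 SD rats (200-250 g), six per time point, given 5 mg/kg as a tail-vein bolus or orally. Blood was taken by cardiac puncture before dosing and at 5, 15, 30, 45 min and 1, 2, 4, 6, 8, 10, 12 and 24 h. Plasma was spun at 4000 g for 15 min at 4 °C and stored at -80 °C. Analysis was LC-MS/MS with multiple-reaction monitoring, followed by noncompartmental analysis.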"}, "JeKo-1 [2]": {"tested_on": "JeKo-1", "experiment": "Cell cycle arrest in human JeKo1 cells assessed as accumulation at S phase at 100 nM after 24 hrs by propidium iodide staining based flow cytometric analysis (reference value: 26.13 %)", "assay_type": "functional"}, "[3]": {"experiment": "Volume of distribution at steady state in Sprague-Dawley rat at 5 mg/kg, iv measured upto 24 hrs by LC-MS/MS analysis", "assay_type": "ADME, organism-based", "conditions": "in vivo, read-out: Vdss", "summary_of_the_method": "as §1"}, "[4]": {"experiment": "Volume of distribution at steady state in Sprague-Dawley rat at 5 mg/kg, po measured upto 24 hrs by LC-MS/MS analysis", "assay_type": "ADME, organism-based", "conditions": "in vivo", "summary_of_the_method": "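SD rats (200-250 g), six per time point, given 5 mg/kg orally; blood drawn by cardiac puncture at 0, 5, 15, 30, 45 min and 1, 2, 4, 6, 8, 10, 12, 24 h, held on ice. Plasma separated by centrifugation (4000 g, 15 min, 4 °C), stored at -80 °C, assayed by LC-MS/MS in multiple-reaction monitoring mode; parameters from noncompartmental analysis.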"}, "[5]": {"biological_target": "T1, Protein deacetylase HDAC6 (Homo sapiens) (UniProt Q9UBN7)", "T1 sequence (whole entry)": "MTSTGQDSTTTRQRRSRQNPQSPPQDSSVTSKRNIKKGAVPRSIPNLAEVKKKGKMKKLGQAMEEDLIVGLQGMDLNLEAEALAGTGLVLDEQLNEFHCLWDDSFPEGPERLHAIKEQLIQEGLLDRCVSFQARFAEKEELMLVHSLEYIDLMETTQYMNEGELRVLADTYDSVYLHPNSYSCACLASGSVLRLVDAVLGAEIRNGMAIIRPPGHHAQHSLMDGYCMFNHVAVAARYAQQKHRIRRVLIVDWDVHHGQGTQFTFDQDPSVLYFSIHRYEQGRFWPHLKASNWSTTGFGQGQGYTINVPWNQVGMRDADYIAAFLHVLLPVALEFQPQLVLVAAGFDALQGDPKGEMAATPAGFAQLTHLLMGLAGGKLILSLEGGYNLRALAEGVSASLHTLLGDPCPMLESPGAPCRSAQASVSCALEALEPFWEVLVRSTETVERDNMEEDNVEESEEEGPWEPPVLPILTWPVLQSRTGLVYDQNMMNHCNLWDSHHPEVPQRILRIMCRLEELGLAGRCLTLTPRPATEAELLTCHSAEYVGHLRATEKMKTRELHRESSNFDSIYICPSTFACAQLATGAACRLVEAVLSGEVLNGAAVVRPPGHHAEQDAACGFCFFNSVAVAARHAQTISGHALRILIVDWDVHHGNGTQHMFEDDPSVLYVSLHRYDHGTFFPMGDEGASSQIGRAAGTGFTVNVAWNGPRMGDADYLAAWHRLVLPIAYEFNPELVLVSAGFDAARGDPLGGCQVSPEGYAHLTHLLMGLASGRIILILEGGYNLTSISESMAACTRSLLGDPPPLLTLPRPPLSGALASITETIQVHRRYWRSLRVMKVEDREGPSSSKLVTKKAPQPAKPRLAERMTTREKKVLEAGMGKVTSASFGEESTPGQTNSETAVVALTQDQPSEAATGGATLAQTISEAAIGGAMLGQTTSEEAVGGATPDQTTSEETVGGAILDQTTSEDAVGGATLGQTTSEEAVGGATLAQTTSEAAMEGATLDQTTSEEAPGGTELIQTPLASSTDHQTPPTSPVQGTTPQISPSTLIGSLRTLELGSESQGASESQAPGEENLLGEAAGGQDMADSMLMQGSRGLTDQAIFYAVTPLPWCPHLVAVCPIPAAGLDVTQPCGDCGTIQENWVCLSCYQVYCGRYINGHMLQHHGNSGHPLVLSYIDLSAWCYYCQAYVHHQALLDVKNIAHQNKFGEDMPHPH", "experiment": "Inhibition of recombinant full length HDAC6 (unknown origin) using Ac-peptide-AMC as substrate at 100 nM after 1 hr by fluorescence assay relative to control", "summary_of_the_method": "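Full-length recombinant HDAC1 or HDAC6 was incubated with compound, trypsin and Ac-peptide-AMC substrate for 1 h at room temperature. Fluorescence was read at ex 355/em 460 nm. Inhibition was calculated against the DMSO vehicle control.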"}, "Histone deacetylase 9": {"biological_target": "Histone deacetylase 9 (Homo sapiens, UniProt Q9UKV0)", "sequence (Q9UKV0 whole entry, the tested form may be a part)": "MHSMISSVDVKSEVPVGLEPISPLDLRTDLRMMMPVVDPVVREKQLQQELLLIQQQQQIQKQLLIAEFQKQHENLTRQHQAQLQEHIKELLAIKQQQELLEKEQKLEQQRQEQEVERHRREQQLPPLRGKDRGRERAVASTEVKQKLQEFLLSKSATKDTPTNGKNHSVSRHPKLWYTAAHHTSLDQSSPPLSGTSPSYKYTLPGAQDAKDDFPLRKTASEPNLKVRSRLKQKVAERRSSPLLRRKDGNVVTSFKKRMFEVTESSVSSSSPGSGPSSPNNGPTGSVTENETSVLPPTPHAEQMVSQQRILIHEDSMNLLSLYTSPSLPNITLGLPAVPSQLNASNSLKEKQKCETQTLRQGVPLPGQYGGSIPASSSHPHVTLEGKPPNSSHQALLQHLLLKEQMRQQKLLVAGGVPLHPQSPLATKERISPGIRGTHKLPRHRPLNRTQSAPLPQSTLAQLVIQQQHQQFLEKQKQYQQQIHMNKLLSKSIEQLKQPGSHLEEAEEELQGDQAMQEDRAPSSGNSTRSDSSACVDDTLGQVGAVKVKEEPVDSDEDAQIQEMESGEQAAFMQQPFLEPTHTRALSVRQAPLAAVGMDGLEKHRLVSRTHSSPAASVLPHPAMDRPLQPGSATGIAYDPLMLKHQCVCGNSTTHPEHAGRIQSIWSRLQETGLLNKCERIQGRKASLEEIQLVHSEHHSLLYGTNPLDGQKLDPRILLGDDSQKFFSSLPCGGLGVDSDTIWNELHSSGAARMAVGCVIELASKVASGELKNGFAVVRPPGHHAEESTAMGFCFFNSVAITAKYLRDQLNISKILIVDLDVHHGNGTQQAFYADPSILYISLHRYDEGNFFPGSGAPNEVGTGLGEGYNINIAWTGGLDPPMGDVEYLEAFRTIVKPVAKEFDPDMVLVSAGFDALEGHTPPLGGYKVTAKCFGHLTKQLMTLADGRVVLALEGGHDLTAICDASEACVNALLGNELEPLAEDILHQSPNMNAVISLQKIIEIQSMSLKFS", "experiment": "Inhibition of recombinant C-terminal His-tagged human HDAC9 (604 to 1066 residues) expressed in baculovirus infected Sf9 cells using Ac-peptide-AMC as substrate after 1 hr by fluorescence assay"}, "Raji": {"tested_on": "Raji", "experiment": "Antiproliferative activity against human Raji cells after 72 hrs by MTT assay", "assay_type": "functional, cell-based"}, "Histone deacetylase 8": {"biological_target": "Histone deacetylase 8 (Homo sapiens, UniProt Q9BY41)", "sequence (Q9BY41 whole entry)": "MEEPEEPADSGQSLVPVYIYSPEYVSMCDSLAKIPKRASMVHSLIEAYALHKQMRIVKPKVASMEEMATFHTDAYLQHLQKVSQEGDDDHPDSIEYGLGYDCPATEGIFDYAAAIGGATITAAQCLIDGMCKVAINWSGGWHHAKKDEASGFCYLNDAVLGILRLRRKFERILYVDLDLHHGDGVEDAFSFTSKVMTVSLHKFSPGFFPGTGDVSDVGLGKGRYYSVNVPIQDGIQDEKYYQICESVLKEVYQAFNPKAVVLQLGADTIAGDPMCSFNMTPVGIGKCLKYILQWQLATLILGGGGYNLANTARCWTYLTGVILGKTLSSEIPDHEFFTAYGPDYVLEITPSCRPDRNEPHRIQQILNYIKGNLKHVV", "experiment": "Inhibition of recombinant full length C-terminal His-tagged human HDAC8 expressed in baculovirus infected in Sf9 cells using Ac-peptide-AMC as substrate after 1 hr by fluorescence assay"}, "Leukemia cell": {"tested_on": "Leukemia cell", "experiment": "Antiproliferative activity against human AML patient derived primary leukemia cells after 72 hrs by MTT assay", "assay_type": "functional, cell-based"}, "[6]": {"experiment": "Toxicity in NOD/SCID mouse xenografted with human Daudi cells at 20 mg/kg, po treated on day 1,3 and 5 per week and measured for every 2 days", "assay_type": "organism-based", "conditions": "in vivo, 48 h", "summary_of_the_method": "(§2)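 Female NOD/SCID mice (5–6 weeks) bearing s.c. Daudi xenografts, six per group. Dosing was 10 mg/kg i.v. or 20 mg/kg p.o. in 8% HP-β-CD on days 1, 3 and 5 weekly. Behaviour was observed, and organ tissues were collected at sacrifice for H&E staining.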"}, "[7]": {"experiment": "Half life in Sprague-Dawley rat plasma at 5 mg/kg, po measured upto 24 hrs by LC-MS/MS analysis", "assay_type": "ADME, organism-based", "summary_of_the_method": "as §1"}, "JeKo-1 [8]": {"tested_on": "JeKo-1", "experiment": "Induction of apoptosis in human JeKo1 cells assessed as necrotic cells at 100 nM after 48 hrs by annexin V-FITC/propidium iodide staining-based flow cytometric method (reference value: 2.03 %)", "assay_type": "functional", "summary_of_the_method": "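Jeko-1 cells were grown in RPMI-1640 with 10% FBS at 37 °C under 5% CO2. They were exposed to 0, 10, 100 or 1000 nM for 48 h, then apoptosis induction was analysed.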"}, "[9]": {"experiment": "AUC ( 0 to t) in Sprague-Dawley rat at 5 mg/kg, po measured upto 24 hrs by LC-MS/MS analysis", "assay_type": "ADME, organism-based", "set-up": "dose 5 mg/kg, time < 24 hr, route oral", "conditions": "in vivo", "summary_of_the_method": "as §1"}, "[10]": {"experiment": "Toxicity in NOD/SCID mouse xenografted with human Daudi cells at 10 mg/kg, iv treated on day 1,3 and 5 per week and measured for every 2 days", "assay_type": "organism-based", "conditions": "in vivo, 48 h", "summary_of_the_method": "as §2"}, "[11]": {"experiment": "Toxicity in NOD/SCID mouse xenografted with human Daudi cells assessed as abnormal behavior at 10 mg/kg, iv treated on day 1,3 and 5 per week and measured for every 2 days", "assay_type": "organism-based", "conditions": "in vivo, 48 h", "summary_of_the_method": "as §2"}}}
{"smiles": "Cc1ccc(CN2CCC(c3noc(CN(C)c4ncc(C(=O)NO)cn4)n3)CC2)cc1", "values": [{"measurement": "clearance", "setting": "[1]", "result": 198, "unit": "mL/min/kg"}, {"measurement": "Activity", "setting": "JeKo-1 [2]", "result": 8.5, "unit": "%"}, {"measurement": "Vd", "setting": "[3]", "result": 6.33, "unit": "L/kg"}, {"measurement": "Vdss", "setting": "[4]", "result": 29.13, "unit": "L/kg"}, {"measurement": "inhibition", "setting": "[5]", "result": 71, "unit": "%"}, {"measurement": "IC50", "setting": "Histone deacetylase 9", "result": 441, "unit": "nM"}, {"measurement": "IC50", "setting": "Raji", "result": 12.1, "unit": "nM"}, {"measurement": "IC50", "setting": "Histone deacetylase 8", "result": 260, "unit": "nM"}, {"measurement": "IC50", "setting": "Leukemia cell", "result": "21.2 to 61.1", "unit": "nM"}, {"measurement": "Activity", "setting": "[6]", "result": "Non-Toxic"}, {"measurement": "half-life", "setting": "[7]", "result": 1.01, "unit": "h"}, {"measurement": "Activity", "setting": "JeKo-1 [8]", "result": 0.061, "unit": "%"}, {"measurement": "AUC(0-t) at 24 h", "setting": "[9]", "result": 232, "unit": "ng·h/mL"}, {"measurement": "Activity", "setting": "[10]", "result": "Non-Toxic"}, {"measurement": "Activity", "setting": "[11]", "result": "Non-Toxic"}]}
